Results reported in article PMC3999704 (Current Chemical Genomics and Translational Medicine, 2014).

Assays:
Format in all cases: cell-based, rat
GH3.TRE-Luc cells = assay: Cell viability assay, intracellular ATP content; settings: over the range of concentrations used within the 24 h treatment, presence of 1 nM T3
[1] = system: thyroid hormone receptor (TR); assay: qHTS GH3.TRE-Luc luciferase reporter gene assay, agonist mode; settings: LOPAC library screen
Method in brief: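 Cells were held 20 h in serum-free assay medium (DMEM:F12 with insulin, ethanolamine, selenite, apotransferrin and BSA), then detached and dispensed in 5 µl/well. After 4–5 h at 37°C, compound or DMSO was pinned in (final DMSO 0.46 or 0.92%) for 24 h. One-Glo was added, 30 min at room temperature, then luminescence read. Data were normalized to 100 nM T3 (100%) and DMSO (0%).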

[2] = system: thyroid hormone receptor (TR); settings: 24 well format, 24h, normalized to total protein values
Method in brief: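 GH3.TRE-Luc cells were seeded at 150,000/well in DMEM:F12 with 15 mM HEPES, 10% FBS and Pen/Strep. After 24 h the medium was changed to PCM medium for another 24 h. Cells were then exposed 24 h to ligands in 0.2% DMSO. Luciferase was read from lysed cells and cell number estimated by BCA protein assay. Duplicates per dose, ≥3 experiments.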

SMILES | induction of the reporter gene luciferase activity [2] | further results
O=c1[nH]cc(F)c(=O)[nH]1 [5-fluorouracil] | – | cytotoxicity (GH3.TRE-Luc cells): without apparent cytotoxicity
NCCCC(=O)O [GABA] | – | response in this assay [1]: did not show any response
C/C(=C\c1ccc(C(=O)O)cc1)c1ccc2c(c1)C(C)(C)CCC2(C)C [TTNPB] | neither the RAR-specific ligand TTNPB nor the LXR-specific ligand T0901317 activated the reporter gene | –
O=S(=O)(c1ccccc1)N(CC(F)(F)F)c1ccc(C(O)(C(F)(F)F)C(F)(F)F)cc1 [T0901317] | neither the RAR-specific ligand TTNPB nor the LXR-specific ligand T0901317 activated the reporter gene | –
N[C@@H](Cc1cc(I)c(Oc2ccc(O)c(I)c2)c(I)c1)C(=O)O [T3, triiodothyronine] | showed the expected induction profiles | –
